From ChEMBL document CHEMBL1127630, “New dual inhibitors of neutral endopeptidase and angiotensin-converting enzyme: rational design, bioavailability, and pharmacological responses in experimental hypertension” (J Med Chem, 1994)

Columns and labels:
[1] = molecular target: T1, Neprilysin (Mus musculus) (UniProt Q61391); assay: Inhibition of Neutral Endopeptidase activity was measured by using the displacement of [3H]HACBOGly from mouse kidney after 8 hr oral administration; design: scale not given: the % may be the effect or the level left
T1 sequence (whole entry): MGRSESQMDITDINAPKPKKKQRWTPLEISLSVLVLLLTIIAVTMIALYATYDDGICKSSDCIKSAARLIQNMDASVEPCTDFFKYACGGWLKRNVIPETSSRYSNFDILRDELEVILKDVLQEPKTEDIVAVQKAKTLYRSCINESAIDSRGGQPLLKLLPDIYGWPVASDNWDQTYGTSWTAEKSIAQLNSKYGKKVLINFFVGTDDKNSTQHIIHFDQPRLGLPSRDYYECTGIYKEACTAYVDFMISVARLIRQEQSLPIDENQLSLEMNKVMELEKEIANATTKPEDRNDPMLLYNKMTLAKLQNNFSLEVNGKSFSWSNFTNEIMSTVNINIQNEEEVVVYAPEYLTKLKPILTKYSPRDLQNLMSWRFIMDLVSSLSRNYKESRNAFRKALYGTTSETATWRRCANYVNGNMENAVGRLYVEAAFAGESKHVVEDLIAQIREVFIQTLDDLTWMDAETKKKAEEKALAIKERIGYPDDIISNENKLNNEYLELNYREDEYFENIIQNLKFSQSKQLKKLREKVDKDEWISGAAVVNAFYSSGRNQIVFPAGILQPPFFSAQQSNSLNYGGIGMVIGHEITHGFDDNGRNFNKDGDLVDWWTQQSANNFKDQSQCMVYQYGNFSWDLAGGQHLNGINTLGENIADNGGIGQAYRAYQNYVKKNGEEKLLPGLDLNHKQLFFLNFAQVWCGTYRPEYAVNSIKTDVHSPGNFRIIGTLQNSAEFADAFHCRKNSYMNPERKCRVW
In short: (§1)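 Mice dosed orally at 2.6 X 10-6 mol/kg in 10% ethanol/10% cremophor/80% water. [3H]HACBOGly (1 uCi) injected iv at intervals after dosing. Kidneys taken 15 min later, homogenized in 50 mM Tris-HCl pH 7.4 at 4 °C and filtered, radioactivity counted. Inhibition expressed as percent displacement versus control. Nonspecific binding defined with coinjected retrothiorphan (10.000 eq).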

[2] = molecular target: T1, Neprilysin (Mus musculus); assay: Inhibition of Neutral Endopeptidase activity was measured by using the displacement of [3H]HACBOGly from mouse kidney after 4 hr oral administration; design: scale not given: the % may be the effect or the level left; in short: as §1
Mus musculus [3] = assay: In vivo inhibition of lung ACE was observed at 60 min after oral administration; format: functional; design: concentration or dose not given beside the values
[4] = molecular target: T2, Angiotensin-converting enzyme (Mus musculus) (UniProt P09470); assay: In vivo inhibition of lung ACE was observed at 30 min after oral administration of the compound; format: organism-based; design: concentration or dose not given beside the values
T2 sequence (whole entry): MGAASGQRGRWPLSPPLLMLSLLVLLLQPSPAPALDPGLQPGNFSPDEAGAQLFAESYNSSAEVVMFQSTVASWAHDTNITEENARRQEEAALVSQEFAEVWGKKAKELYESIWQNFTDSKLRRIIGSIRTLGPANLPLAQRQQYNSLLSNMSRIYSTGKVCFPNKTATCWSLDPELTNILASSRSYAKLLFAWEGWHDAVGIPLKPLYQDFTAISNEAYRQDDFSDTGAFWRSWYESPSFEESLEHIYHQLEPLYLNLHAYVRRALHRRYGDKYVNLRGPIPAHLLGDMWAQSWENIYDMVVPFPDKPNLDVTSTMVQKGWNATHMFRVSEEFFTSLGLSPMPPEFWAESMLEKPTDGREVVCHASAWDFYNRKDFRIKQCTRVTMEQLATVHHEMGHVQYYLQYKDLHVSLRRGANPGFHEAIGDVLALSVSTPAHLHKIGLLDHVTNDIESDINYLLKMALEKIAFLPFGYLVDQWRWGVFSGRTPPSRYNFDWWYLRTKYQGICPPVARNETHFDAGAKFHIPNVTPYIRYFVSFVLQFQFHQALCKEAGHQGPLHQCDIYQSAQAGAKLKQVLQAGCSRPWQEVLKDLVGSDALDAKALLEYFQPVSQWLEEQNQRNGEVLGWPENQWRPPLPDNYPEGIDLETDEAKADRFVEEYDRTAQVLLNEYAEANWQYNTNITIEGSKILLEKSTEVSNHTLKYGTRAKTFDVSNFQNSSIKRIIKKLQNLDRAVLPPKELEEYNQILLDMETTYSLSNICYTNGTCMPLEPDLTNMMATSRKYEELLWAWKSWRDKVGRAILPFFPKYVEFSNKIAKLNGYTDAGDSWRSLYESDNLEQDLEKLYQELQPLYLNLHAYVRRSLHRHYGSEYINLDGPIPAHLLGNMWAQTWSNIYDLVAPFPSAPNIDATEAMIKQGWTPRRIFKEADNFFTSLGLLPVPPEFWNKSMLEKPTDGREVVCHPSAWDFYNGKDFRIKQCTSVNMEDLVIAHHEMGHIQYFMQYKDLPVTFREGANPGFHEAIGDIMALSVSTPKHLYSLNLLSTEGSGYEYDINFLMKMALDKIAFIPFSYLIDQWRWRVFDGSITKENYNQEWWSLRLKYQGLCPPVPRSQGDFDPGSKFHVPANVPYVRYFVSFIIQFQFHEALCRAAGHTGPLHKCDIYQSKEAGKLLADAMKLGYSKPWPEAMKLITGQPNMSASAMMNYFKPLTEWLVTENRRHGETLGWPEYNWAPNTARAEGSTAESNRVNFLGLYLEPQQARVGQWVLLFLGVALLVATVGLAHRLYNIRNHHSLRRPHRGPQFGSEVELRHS

[5] = molecular target: T1, Neprilysin (Mus musculus); assay: Inhibition of Neutral Endopeptidase activity was measured by using the displacement of [3H]HACBOGly from mouse kidney after 2 hr oral administration; design: scale not given: the % may be the effect or the level left; in short: as §1
[6] = molecular target: T1, Neprilysin (Mus musculus); assay: Inhibition of Neutral Endopeptidase activity was measured by using the displacement of [3H]HACBOGly from mouse kidney after 1 hour oral administration; design: scale not given: the % may be the effect or the level left; in short: as §1
[7] = molecular target: T2, Angiotensin-converting enzyme (Mus musculus); assay: In vivo inhibition of lung ACE was observed at 120 min after oral administration of the compound; format: functional, organism-based; design: concentration or dose not given beside the values
[8] = molecular target: T2, Angiotensin-converting enzyme (Mus musculus); assay: In vivo inhibition of lung ACE was observed at 240 min after oral administration of the compound; format: functional, organism-based; design: concentration or dose not given beside the values
[9] = molecular target: T1, Neprilysin (Mus musculus); assay: Inhibition of Neutral Endopeptidase activity was measured by using the displacement of [3H]HACBOGly from mouse kidney after 16h oral administration; design: scale not given: the % may be the effect or the level left; in short: as §1
Mus musculus [10] = assay: (§2) In vivo inhibition of lung Angiotensin I converting enzyme in mouse at a dose of 2.6*10e-5 mol/kg after 60 min oral administration; format: functional
In short: (§3)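 Prescreen in mice: single oral dose of 2.6 X 10-5 mol/kg of prodrug (thioacetyl and benzyl ester protected, tested as stereoisomer mixtures). Inhibition of binding of a tritiated ACE probe to lung measured 20 and 60 min after dosing. Mean ± SEM of three experiments, three mice each.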

Mus musculus [11] = assay: Time course of the in vivo inhibition (percent of control) of lung ACE was observed at 30 min after oral administration of the compound; format: functional; design: scale not given: the % may be the effect or the level left
[12] = molecular target: T2, Angiotensin-converting enzyme (Mus musculus); assay: Inhibition of lung Angiotensin Converting Enzyme (ACE) in mouse at a dose of 2.6*10e-5 mol/kg after 20 min oral administration; in short: as §3
[13] = molecular target: T2, Angiotensin-converting enzyme (Mus musculus); assay: as §2; format: organism-based; in short: as §3

Row | Control [1] [%] | Control [2] [%] | Control [4] [%] | Control [5] [%] | Control [6] [%] | Control [7] [%] | Control [8] [%] | Control [9] [%] | inhibition [12] [%] | inhibition [13] [%] | SMILES | Control (Mus musculus [3]) [%] | Inhibition (Mus musculus [10]) [%] | Control (Mus musculus [11]) [%]
1 | 94 | 100 | 72 | 100 | 100 | 42 | 37 | 10 |  |  | C[C@H](NC(=O)[C@@H](CSC(=O)C12CC3CC(CC(C3)C1)C2)[C@@H](C)c1ccccc1)C(=O)O | 54 |  | 
2 |  |  |  |  |  | 21 | 2 |  | 54 |  | CC(=O)SCC(C(=O)N[C@@H](C)C(=O)OCc1ccccc1)C(C)c1ccccc1 (some centres not stated) | 46 | 44 | 41
3 |  |  |  |  |  |  |  |  | 36 | 43 | CC(=O)SCC(C(=O)NCC(=O)OCc1ccccc1)C(C)c1ccccc1 (configuration not stated) |  |  | 
